The target in assay [1] is T1, Estrogen receptor (Homo sapiens) (UniProt P03372).
T1 sequence (whole entry): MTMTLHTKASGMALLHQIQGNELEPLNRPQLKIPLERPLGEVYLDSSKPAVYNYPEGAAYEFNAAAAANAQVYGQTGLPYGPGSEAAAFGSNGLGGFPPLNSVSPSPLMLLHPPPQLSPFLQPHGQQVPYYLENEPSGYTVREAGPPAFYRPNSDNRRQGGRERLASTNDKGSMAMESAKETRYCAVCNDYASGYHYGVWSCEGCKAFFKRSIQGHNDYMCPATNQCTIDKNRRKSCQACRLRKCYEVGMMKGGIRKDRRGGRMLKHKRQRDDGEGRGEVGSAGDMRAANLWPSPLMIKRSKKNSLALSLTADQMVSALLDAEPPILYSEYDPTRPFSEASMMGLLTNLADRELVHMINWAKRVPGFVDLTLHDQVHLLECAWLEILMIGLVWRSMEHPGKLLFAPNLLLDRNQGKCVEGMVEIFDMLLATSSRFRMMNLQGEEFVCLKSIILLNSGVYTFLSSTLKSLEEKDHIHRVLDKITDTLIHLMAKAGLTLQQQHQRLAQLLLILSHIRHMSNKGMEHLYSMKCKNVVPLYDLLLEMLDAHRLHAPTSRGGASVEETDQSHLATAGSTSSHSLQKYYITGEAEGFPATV
The assay can be described thus: Relative binding affinity of Z isomers to human ERalpha-HBD at 4C compared to [3H]estradiol. The method, boiled down:
(§1)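 ERα-HBD (33 kDa) expressed in BL21 cells, induced with 0.6 mM IPTG for 3 h at room temperature. Lysed by sonication in Tris/NaCl/EDTA/DTT/1 M urea buffer, pH 7.4, clarified at 30000g, and diluted to 50 nM ER. […] Bound and free separated with dextran-coated charcoal. RBA = 100×[E]/[C], from 50% inhibition on a best-fit curve.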

In assay [2] the target is T1, Estrogen receptor (Homo sapiens). The assay can be described thus: Relative binding affinity of Z isomers to human ERalpha-HBD at 25 degree C compared to [3H]estradiol. The method, boiled down:
as §1

The target is the same in assay [3]. Put plainly: Relative binding affinity of E isomers to human ERalpha-HBD at 4C compared to [3H]-estradiol.
Assay [4] shares this target. The assay can be described thus: Relative binding affinity of E isomers to human ERalpha-HBD at 25 degree C compared to [3H]estradiol.
The target of assay [5] is T2, Estrogen receptor (Rattus norvegicus) (UniProt P06211+Q62986). Put plainly: Effective dose of E-isomer in rat uterotrophic growth assay compared to 10 nmol estradiol. The assay is classed as functional.
Assay [6] has as its target T2, Estrogen receptor (Rattus norvegicus). Put plainly: Effective dose of Z-isomer in rat uterotrophic growth assay compared to 10 nmol estradiol. The assay is classed as functional.

Among the data in ChEMBL document CHEMBL1140290, “Synthesis and evaluation of (17alpha,20Z)-21-(4-substituted-phenyl)-19-norpregna-1,3,5(10),20-tetraene-3,17beta-diols as ligands for the estrogen receptor-alpha hormone binding domain: comparison with 20E-isomers” (J Med Chem, 2005) are RBA and ED50 values, retold here.

With `C[C@]12CC[C@@H]3c4ccc(O)cc4CC[C@H]3[C@@H]1CC[C@@]2(O)/C=C\c1ccc(N)cc1`, the RBA worked out at 22% in assay [1] and 26% in assay [2].

For the compound `CC(=O)c1ccc(/C=C\[C@]2(O)CC[C@H]3[C@@H]4CCc5cc(O)ccc5[C@H]4CC[C@@]32C)cc1`, the RBA in assay [3] turned out to be 53%; in assay [1], 22%; in assay [4], 60%; in assay [2], 29%.

On to `C[C@]12CC[C@@H]3c4ccc(O)cc4CC[C@H]3[C@@H]1CC[C@@]2(O)/C=C\c1ccccc1`, for which the RBA worked out at 16% in assay [3], 57% in assay [1], 9% in assay [4] and 66% in assay [2].

`Cc1ccc(/C=C\[C@]2(O)CC[C@H]3[C@@H]4CCc5cc(O)ccc5[C@H]4CC[C@@]32C)cc1`: the ED50 in assay [5] was determined as 5.5 nmol; in assay [6], 4.2 nmol. Besides, the RBA in assay [3] came to 10%; in assay [1], 10%; in assay [4], 18%; in assay [2] it was 9%.

As for `C[C@]12CC[C@@H]3c4ccc(O)cc4CC[C@H]3[C@@H]1CC[C@@]2(O)/C=C\c1ccc(C(F)(F)F)cc1`, the ED50 in assay [5] amounted to 10.6 nmol; in assay [6] it was 1.1 nmol. Further, the RBA worked out at 5% in assay [3], 5% in assay [1], 8% in assay [4] and 9% in assay [2].

Consider `C[C@]12CC[C@@H]3c4ccc(O)cc4CC[C@H]3[C@@H]1CC[C@@]2(O)/C=C\c1ccc(F)cc1`, for which the values for the ED50 in assay [5] and in assay [6] were 72 nmol and 2.3 nmol, respectively. The RBA is 24% in assay [3], 43% in assay [1], 22% in assay [4] and 44% in assay [2].

In the case of `COc1ccc(/C=C\[C@]2(O)CC[C@H]3[C@@H]4CCc5cc(O)ccc5[C@H]4CC[C@@]32C)cc1`, the RBA in assay [3] is 36%; in assay [1] it was 20%; in assay [4] it was 32%; in assay [2], 39%.

Turning to `C[C@]12CC[C@@H]3c4ccc(O)cc4CC[C@H]3[C@@H]1CC[C@@]2(O)/C=C\c1ccc(O)cc1`, the RBA in assay [3] stood at 21%; in assay [1], 12%; in assay [4], 25%; in assay [2] it was 25%.

Take `C[C@]12CC[C@@H]3c4ccc(O)cc4CC[C@H]3[C@@H]1CC[C@@]2(O)/C=C\c1ccc(C#N)cc1`: the RBA in assay [3] stood at 9%; in assay [1], 20%; in assay [4], 27%; in assay [2] it was 12%.
